Assay results from different studies.
Protocols differ between the studies behind these lines.
HTR2B: 5-hydroxytryptamine receptor 2B (HTR2B, Homo sapiens, UniProt P41595)
HTR2C: 5-hydroxytryptamine receptor 2C (HTR2C, Homo sapiens, UniProt P28335)

SMILES | target | observed | action | method | concentration | quantity | value
COc1cc2c3c(c1OC)-c1c(OC)ccc(Cl)c1CC3N(C)CC2 (racemic) | HTR2B | ligand displacement |  | radioligand | 10 µM | inhibition | 87%
CC(C)CC(=O)OC[C@H]1O[C@@](C#N)(c2ccc3c(N)ncnn23)[C@H](O)[C@@H]1O | Prostaglandin G/H synthase 1 (PTGS1, Homo sapiens, UniProt P23219) | enzyme activity | inhibitor |  | 20 µM | inhibition | 6%
CC[C@H](C)[C@H](NC(=O)[C@H](CO)NC(=O)[C@H](Cc1ccc(O)cc1)NC(=O)[C@H](CC(=O)O)NC(=O)[C@H](CO)NC(=O)[C@@H](NC(=O)[C@H](Cc1ccccc1)NC(=O)[C@@H](NC(=O)CNC(=O)[C@H](CCC(=O)O)NC(=O)[C@@H](C)NC(=O)[C@@H](N)Cc1ccc(O)cc1)[C@@H](C)O)[C@@H](C)CC)C(=O)N[C@@H](C)C(=O)N[C@@H](CCSC)C(=O)N[C@@H](CC(=O)O)C(=O)N[C@@H](CCCCN)C(=O)N[C@H](C(=O)N[C@@H](Cc1c[nH]cn1)C(=O)N[C@@H](CCC(N)=O)C(=O)N[C@@H](CCC(N)=O)C(=O)N[C@@H](CC(=O)O)C(=O)N[C@@H](Cc1ccccc1)C(=O)N[C@H](C(=O)N[C@@H](CC(N)=O)C(=O)N[C@@H](Cc1c[nH]c2ccccc12)C(=O)N[C@@H](CC(C)C)C(=O)N[C@@H](CC(C)C)C(=O)N[C@@H](C)C(=O)N[C@@H](CCC(N)=O)C(=O)NCC(=O)N1CCC[C@H]1C(=O)N[C@@H](CO)C(=O)N[C@@H](CO)C(=O)NCC(=O)N[C@@H](C)C(=O)N1CCC[C@H]1C(=O)N1CCC[C@H]1C(=O)N1CCC[C@H]1C(=O)N[C@@H](CO)C(=O)N[C@@H](CCCCN)C(N)=O)C(C)C)[C@@H](C)CC | Glucagon receptor (Mus musculus, UniProt Q61606) | cAMP | agonist |  |  | Emax | < 20%
CN1CCC[C@H]1c1cccnc1 | HTR2B | ligand displacement |  |  | 50 µM | inhibition | -8.78%
Nc1ncnc2c1ncn2[C@@H]1O[C@H](C[C@@H](N)CC[C@H](N)C(=O)O)[C@@H](O)[C@H]1O | mRNA cap guanine-N(7) methyltransferase (RNMT, Homo sapiens, UniProt O43148) | enzyme activity | inhibitor |  | 3.125 µM | inhibition | 40.9%
COc1cc2c3c(c1OC)-c1c(OC)ccc(O)c1CC3N(C)CC2 (stereo not drawn) | HTR2C | ligand displacement |  | radioligand | 10 µM | inhibition | 60%
[2H]c1c([2H])c([C@]2([2H])CCCN2C(=O)C(C)(C)Oc2ccc3cn[nH]c3c2)c([2H])c([2H])c1C([2H])([2H])[2H] | Serine/threonine-protein kinase Nek6 (NEK6, Homo sapiens, UniProt Q9HC98) | binding |  | competition with immobilised ligand | 1 µM | remaining binding | 100%
CCOC(=O)Cc1c2c3c(cc(OC)c(OC)c3c3cc(OC)c(OC)cc13)CCN2C | HTR2C | ligand displacement |  | radioligand | 10 µM | inhibition | 6%
COc1cc(C(F)(F)F)c(OC)cc1C1CCCNC1 (stereo not drawn) | HTR2C | calcium signal | agonist |  |  | Emax | 31%
COc1cc2c3c(c1OC)-c1c(cccc1OC)CC3N(C)CC2 (racemic) | HTR2C | ligand displacement |  | radioligand | 10 µM | inhibition | 51%
c1cncc([C@@H]2CCCN2)c1 | Neuronal acetylcholine receptor; alpha3/beta4 (Rattus norvegicus, UniProt P04757+P12392) | ligand displacement |  | radioligand | 50 µM | inhibition | 69.1%
CCCC(NCCc1cc(OC)c(C#N)cc1OC)c1ccccc1O (stereo not drawn) | HTR2C | calcium signal | agonist |  |  | Emax | 56%
